Publication PMC10549236 (RSC Chemical Biology, 2023)

Tests used:
P. aeruginosa QS system = conditions: cited from earlier work
[1] = test system: hitAB gene knockout P. aeruginosa mutant (ΔhitAB); test: Gallium uptake assay by ICP-MS, ΔhitAB mutant; type: cell-based, Pseudomonas aeruginosa; conditions: 0.16 μM, ICP-MS over time
Method in brief: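 Wild-type and ΔhitAB P. aeruginosa overnight cultures were diluted to OD600 0.1 with 0.16 μM test compound. 5 mL aliquots were taken hourly up to 5 h. Pellets were washed ×3 in PBS with 1 mM EDTA, digested in 70% nitric acid at 60 °C for 2 h, diluted to 2% HNO3 and analysed for gallium by ICP-MS.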

P. aeruginosa biofilm = test: Biofilm inhibition assay; type: cell-based, Pseudomonas aeruginosa; conditions: 0.08 μM, 48 h, static, versus negative control
P. aeruginosa = test: Bacterial viability assay; type: cell-based, Pseudomonas aeruginosa
Method in brief: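 Broth dilution in 96-well plates. Test compound at 0.5–6 μg mL−1 in 0.5 μg mL−1 steps was mixed 1:1 by volume with log-phase P. aeruginosa at 10^6 CFU mL−1 and incubated at 37 °C for 22–24 h. Growth was read as OD600, with wells in duplicate.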

[2] = test system: P. aeruginosa established biofilms; test: Biofilm eradication assay; type: cell-based, Pseudomonas aeruginosa; conditions: 40 μM, third day, 48 h-old biofilm, control = 100%
Method in brief: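 P. aeruginosa was grown in M9 in 6-well plates at 37 °C for 48 h to form mature biofilm. Test compound was then added at 10, 20 or 40 μM and culture continued 2 or 3 days. Wells were PBS-washed ×3, dried, stained with 0.1% crystal violet for 15 min, rinsed, solubilised in 30% acetic acid and read at A595. Untreated was set to 100%; triplicates.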

P. aeruginosa PAO1 = test: Mouse wound infection model; type: in vivo; conditions: 2 mg kg^−1 topical twice daily, 48 h post-infection
Method in brief: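 Female BALB/c mice (6–8 weeks, 18–22 g, n = 5 per group) had hair removed and a ~2 mm × 2 mm excisional flank wound made. The wound received ~5 × 10^8 CFU of PBS-washed static overnight PAO1 in 10 μL. Test compound at 2 mg kg−1 in cream was applied topically twice daily; vehicle cream served as control. At 48 h post-infection lesions were excised, homogenised and serially diluted for CFU.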

pyocyanin = test: Pyocyanin secretion assay; type: cell-based, Pseudomonas aeruginosa; conditions: 0.08 μM, 20 h
Method in brief: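 P. aeruginosa was cultured with 0.08 μM test compound at 37 °C for about 20 h to OD600 2. Pigment was extracted from about 10 mL of supernatant with chloroform, back-extracted into 0.2 M HCl, and pyocyanin read at A520.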

## O=c1cc(-c2ccccc2)oc2cc(O)cc(O)c12 [Chrysin]
P. aeruginosa QS system
  Activity against P. aeruginosa QS system: antagonists against P. aeruginosa QS system

## O=c1cc(-c2ccccc2)oc2cc(O)c(O)c(O)c12 [Baicalein]
P. aeruginosa QS system
  Activity against P. aeruginosa QS system: antagonists against P. aeruginosa QS system

## O=[N+]([O-])[O-].O=[N+]([O-])[O-].O=[N+]([O-])[O-].[Ga+3] [Ga(NO3)3]
[1]
  Gallium uptake rate of ΔhitAB mutant compared to WT: significantly abrogated
P. aeruginosa biofilm
  Reduction of biofilm formation: approximately 50%
P. aeruginosa
  IC50: 3.11 µg/mL
[2]
  Biofilms remained: 30%
P. aeruginosa PAO1
  Lower number of CFU of P. aeruginosa compared to the control group: 2 log
pyocyanin
  Decrease in pyocyanin secretion: 47%

## O=C1C[C@@H](c2ccc(O)cc2)Oc2cc(O)cc(O)c21 [Naringenin]
P. aeruginosa QS system
  Activity against P. aeruginosa QS system: antagonists against P. aeruginosa QS system
